This is a sample that favours compounds with a hit; in the whole collection about 2.6% have one here.
E-selectin induc: induces E-selectin expression in human endothelial cells. activation, % at 7.58 µM. 0.37% of 260,000 active. HUVEC E-selectin immunofluorescence imaging; normalized: neutral wells 0, TNF-alpha wells 100;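 active = mean E-selectin-positive cell signal at least 10% of the positive control, reached in at least 60% of replicates, without over 20% cell loss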
Target sequence (P16581 whole entry, looked up): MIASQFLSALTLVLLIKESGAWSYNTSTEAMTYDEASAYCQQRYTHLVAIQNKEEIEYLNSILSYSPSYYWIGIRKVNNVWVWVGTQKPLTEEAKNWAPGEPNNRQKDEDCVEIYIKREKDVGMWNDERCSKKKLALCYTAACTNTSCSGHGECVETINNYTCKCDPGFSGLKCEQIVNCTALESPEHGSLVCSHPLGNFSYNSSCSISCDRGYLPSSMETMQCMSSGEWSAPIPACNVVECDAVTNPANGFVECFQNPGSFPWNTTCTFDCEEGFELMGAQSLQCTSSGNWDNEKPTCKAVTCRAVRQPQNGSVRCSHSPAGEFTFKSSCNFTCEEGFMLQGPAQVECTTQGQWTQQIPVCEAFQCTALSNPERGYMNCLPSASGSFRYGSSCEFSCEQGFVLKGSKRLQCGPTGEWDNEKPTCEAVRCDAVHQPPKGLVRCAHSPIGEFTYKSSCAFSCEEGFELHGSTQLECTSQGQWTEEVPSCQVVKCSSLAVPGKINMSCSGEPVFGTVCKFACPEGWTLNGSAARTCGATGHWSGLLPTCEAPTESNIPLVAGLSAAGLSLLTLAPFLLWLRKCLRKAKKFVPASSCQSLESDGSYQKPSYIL
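Read-out basis: % PE-positive cells; Test system: HUVEC primary endothelial cells; Technique: immunofluorescence imaging; Dosing: single-point compound dose.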
GSIS activator: primary screen for activators of insulin secretion dependent on glucose, INS-1E cells, GLuc reporter luminescence. activation, % at 16.6 µM. INS-1E GLuc reporter insulin secretion, 2-3 h. 0.61% of 370,000 active;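 active = lowest replicate activation of at least 40%, so every replicate reaches that level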;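 note: 0% = median of neutral control wells and 100% = median of IBMX positive control wells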
RAD54 branch: inhibitors of human RAD54 branch migration; Q92698; RAD54 Holliday junction branch migration, FAM/BHQ fluorescence; inhibition, % at 10.4 µM; 0.14% of 360,000 active;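 active = mean normalized replicate activity at least 40 and at least half of replicates scoring 40 or more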;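 note: 0% = median of neutral control wells and 100% = median of positive control wells; inhibitors cause a drop in the FAM fluorescence signal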
MLL AF4-AF9 inh: blocks AF4 peptide binding to human AF9; inhibition, % at 10 µM; AID 651704; AlphaScreen, biotin-AF4 peptide binding to FLAG-AF9; P42568; 0.47% of 350,000 active;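 active = every replicate reaching a set inhibition limit, whatever the replicate mean, cut at about 25% in these data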;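 note: 0% = plate neutral control median and 100% = total signal loss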
rRNA inh HTS: inhibits bacterial ribosomal RNA function over humanized ribosomes. E. coli WT GFP vs humanized-ribosome RFP mutants, fluorescence, 24 h; stronger effect = lower value; DMSO median 0, no signal -100. GFP signal change (wild-type ribosome), % (test concentration not listed). 1.6% of 350,000 active. AID 720706;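 active = significant combined selectivity score with lowered wild-type GFP, culture density cut under 30%, mutant RFP and density less affected; inactive = any of these conditions unmet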
RAD52 anneal inh: blocks human RAD52 DNA annealing | P43351 | recombinant RAD52 DNA annealing, FRET fluorescence | inhibition, % at 18.7 µM | 0.46% of 360,000 active | AID 651710;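 active = every replicate showing at least 50% inhibition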
* marks the source's active call; other numbers are inactive results; ? = inconclusive; · = no result shown.

SMILES	E-selectin induc	GSIS activator	RAD54 branch	MLL AF4-AF9 inh	rRNA inh HTS	RAD52 anneal inh
Cn1nnnc1Sc1ncnc2scc(-c3ccc(Cl)cc3)c12	0	70*	-1	0	-42	-6
O=C(C1CC1)N1CC2(C1)[C@H](c1ccccc1)[C@@H](CO)N2CCC(F)(F)F	0	-9	·	-2	1	4
CN(C)S(=O)(=O)c1cccc(NC(=O)COc2ccc(C(=O)c3ccccc3)cc2)c1	0	-39	·	2	-13	-15
c1ccc(N2CCN(Cc3nc4ccccc4[nH]3)CC2)nc1	0	8	-5	0	5	-6
COc1ccc(NC(=O)c2cccn(CC=C(C)C)c2=O)cc1	·	-2	·	0	-26*	-9
COc1ccc(NC(=O)Nc2ccc3c(c2)[C@@H]2C[C@H](CC(=O)NCC4CC4)O[C@@H](CO)[C@@H]2O3)cc1	0	-1	-5	-3	-2	-1
COc1cc(OC)cc(N(C(=O)c2snc(C(N)=O)c2N)C(C(=O)NCC2CCCO2)c2ccc(C)o2)c1 (centres undefined)	44*	8	-4	8	-1	-21
Cn1c(SCc2nnc3n2CCCCC3)nc2ccccc21	·	66*	4	·	·	·
C=CCn1c(SCC(=O)NNC(=S)Nc2ccccc2)nnc1-c1ccccc1	0	12	14	2	-16*	2
COc1ccc(NC(=O)N(C)C[C@@H]2Oc3ccc(NC(=O)c4ccncc4)cc3CC(=O)N([C@@H](C)CO)C[C@H]2C)cc1	72*	-2	4	·	5	-7
COc1ccc(CNC(=O)C[C@@H]2C=C[C@H](NC(=O)CN(C)C)[C@H](CO)O2)cc1	0	-2	-1	1	1	0
CCOc1cc(NC(=O)c2ccco2)c(OCC)cc1NC(=O)c1cc(OC)c(OC)c(OC)c1	·	45*	-3	·	·	·
COc1ccccc1OCCn1cc(C=O)c2ccccc21	?	36	-2	-8	-2	0
CN(C)c1ccc2c(c1)[C@H]1C[C@H](CC(=O)NCCN3CCCCC3)O[C@@H](CO)[C@H]1O2	0	17	53*	18	3	23
CCN(CCNCC(O)COCc1ccc(Cl)cc1)c1cccc(C)c1 (centres undefined)	1	28	·	29*	-51	11
CCC(=O)N[C@H]1C=C[C@H](CC(=O)NCC2CCCCC2)O[C@H]1CO	0	-2	1	1	1	3
COc1ccc2c3c(n(C)c2c1)[C@H](CO)N(C(=O)c1cccnc1)CC31CCN(C(=O)c2cccnc2)CC1	0	10	·	1	2	8
Cc1ccccc1-c1ccc([C@H]2[C@H](CO)N3CCCCN(S(=O)(=O)Cc4ccccc4)C[C@@H]23)cc1	0	-19	14	4	-58	55*
Cc1ccc(C(=O)N/C(=C\c2ccc(-c3ccc(Br)cc3)o2)C(=O)NCCCN(C)C)cc1	2	27	·	25*	-60	-44
CC(C)N(C(=O)CSc1ncnc2sc(-c3ccccc3)cc12)C(C)C	·	9	3	·	·	·
COC(=O)C1=C(C)NC2=C(C(=O)CCC2)C1c1ccc(-c2ccsc2C(=O)OC)o1 (centres undefined)	·	12	·	1	-24*	-18
O=C(O)c1ccccc1N/N=C/c1cc(Br)cc(Br)c1O	0	-8	-7	30*	-9	-18
COc1cccc(C2=Nc3cccc4cccc(c34)N2)c1	16	4	3	33*	·	-8
CCOC(=O)c1c(NC(C)=O)sc(/C(C)=N/Nc2ccc(C(=O)O)cc2)c1C	1	·	3	2	-17*	-1
CSc1ccccc1NC(=S)N/N=C/c1cccn1Cc1ccc(F)cc1	1	-5	·	1	-21*	-18
SMILES	E-selectin induc	GSIS activator	RAD54 branch	MLL AF4-AF9 inh	rRNA inh HTS	RAD52 anneal inh
c1ccc(-n2c(SCc3nc(-c4cccs4)no3)nnc2-c2ccco2)cc1	·	-2	·	7	-22*	-21
O=C(Nc1ccc2nc3n(c(=O)c2c1)CCCCC3)c1c(F)ccc([N+](=O)[O-])c1F	·	-36	-7	4	-22*	-13
COc1ccc(S(=O)(=O)Nc2ccc3c(c2)CC(=O)N([C@H](C)CO)C[C@@H](C)[C@@H](CN(C)Cc2ccc(Cl)c(Cl)c2)O3)cc1	0	-19	1	0	3	1
CC(=Nc1ccccc1)c1sc2ccccc2c1O	·	-7	-3	26*	-3	-90
COc1ccccc1NS(=O)(=O)c1c(C)[nH]c(C)c1C(=O)N1CCCC1	50*	4	4	0	9	-7
Cc1ccc(-c2csc(=Nc3cccnc3)n2CCCN2CCCC2=O)cc1C	·	-27	·	·	·	·
CC(=O)N1CCCCN2[C@H](C1)[C@H](c1ccc(-c3ccc(C)cc3)cc1)[C@@H]2CO	0	-23	4	-1	4	-11
CCCn1c(=N)n(CC(=O)C(C)(C)C)c2ccccc21	·	·	-8	·	·	·
NS(=O)(=O)c1ccc(CCNC(=O)/C=C/c2ccc([N+](=O)[O-])cc2)cc1	·	-7	·	1	-18*	-16
CCNC(=S)N1C2CCC1CC(NC(=O)Nc1ccc(C(=O)OCC)cc1)C2 (centres undefined)	2	-24	1	0	-21*	-27
CN(C)CCNc1ccc(CO)c2sc3ccc(O)cc3c(=O)c12	0	·	·	15	-35	0
CC(C)NC(=O)N(C)C[C@H]1Oc2ncc(C#CC3CC3)cc2C(=O)N([C@@H](C)CO)C[C@H]1C	0	-4	-5	-2	6	11
COc1ccccc1CN(C)C[C@@H]1OCc2cn(nn2)CCCC(=O)N([C@@H](C)CO)C[C@H]1C	0	3	·	·	-2	·
C/C(=N/NC(=O)c1ccc2c(c1)OCO2)c1ccc(Br)s1	·	4	·	-1	3	-5
CN(C)CC(=O)Nc1ccc2c(c1)[C@H]1C[C@@H](CC(=O)NCCc3ccccc3)O[C@H](CO)[C@H]1O2	0	3	-1	-2	3	2
Oc1ccc(Br)cc1C=Nc1ccc(Cl)cc1	·	26	·	-2	6	-7
Cc1ccc(CNc2nc(N)c([N+](=O)[O-])c(NCc3ccccc3)n2)cc1	0	126*	-7	·	·	·
COCC(=O)N1C[C@@H](C)[C@@H](OC)CN(C)C(=O)c2cc(NC(=O)Nc3cccc(F)c3)ccc2OC[C@H]1C	0	5	4	4	-2	-2
CC1CCN(c2ccc3nnc(CCC(=O)Nc4cccc(F)c4)n3n2)CC1	0	-12	13	2	-30*	-16
O=C(C1CCCCC1)N1CC[C@@H]2[C@H](CO)Nc3ccc(C#Cc4ccc(F)cc4)cc3[C@@H]21	22	-50	5	-18	-3	-8
CN(C)CC(=O)Nc1ccc2c(c1)[C@@H]1C[C@H](CC(=O)NCc3cccnc3)O[C@@H](CO)[C@@H]1O2	0	7	-7	-1	3	3
COCC(=O)Nc1ccc2c(c1)C(=O)N(C)[C@@H]1CC[C@@H](CC(=O)NC3CCCC3)O[C@H]1CO2	0	9	-2	·	4	·
CC(C)C#Cc1ccc2c(c1)O[C@@H](CN(C)C(=O)C1CCC1)[C@H](C)CN([C@@H](C)CO)S2(=O)=O	1	-16	·	·	-30	·
C/C(=N\S(=O)(=O)c1ccc(C)cc1)N1CCN(S(=O)(=O)c2ccccc2)C1C(C)C (centres undefined)	·	-21	1	1	-27*	-7
CCOC(=O)CCNC(=O)N1CCCC(C(=O)c2cccc(OC(C)C)c2)C1 (centres undefined)	0	48*	3	-2	0	-8

Screens as filed in PubChem.
